Experimental data published in ChEMBL document CHEMBL1156791, “Antimicrobial activity of small beta-peptidomimetics based on the pharmacophore model of short cationic antimicrobial peptides” (J Med Chem, 2010).
In brackets after ≈: the same amount, converted by molar mass.

Key:
Escherichia coli = test: Antimicrobial activity against Escherichia coli ATCC 25922; format: functional
[1] = Stability in presence of alpha-chymotrypsin after 48 hrs; format: ADME
How it was run: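 Digestion with α-chymotrypsin (2 μg/mL final) of 100 μg/mL compound in 100 mM Tris-HCl with 10 mM CaCl2. Aliquots taken at 0, 15, 30, 60, 120, 240 min, 24 and 48 h. Quenched with 10% acetic acid plus atenolol external standard, then quantified by LC-MS/MS in positive MRM mode, in duplicate. Remaining compound expressed relative to enzyme-free control.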

[2] = Stability in aqueous solution at pH7.4 after 48 hrs; format: physicochemical; conditions: buffer, pH 7.4, 48 h
[3] = Hemolytic activity in human RBC assessed as hemolysis at 1000 ug/ml after 1 hr; format: ADME, cell-based; conditions: erythrocyte

MIC (Escherichia coli): 144 µM (≈ 66.9 µg/mL) | Stability [1]: Stable | Stability [2]: Stable
SMILES: N=C(N)NCCC[C@H](NC(=O)C(CN)(CCC1CCCCC1)CCC1CCCCC1)C(N)=O
MBC (Escherichia coli): 289 µM (≈ 134 µg/mL) | Activity [3]: Non-toxic
